System: HEK-293T
Assay: Multiplex assay against HEK293T
Type: toxicity, cell-based
Conditions: human
How it was run: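 Per cents of healthy-nucleus cells form the tubulin, mitochondrial-mass and membrane-permeability phenotype values. Live cells were stained at seeding with Hoechst33342, BioTracker Green Microtubule Cytoskeleton Dye, MitoTracker Red and Annexin V Alexa Fluor 680. After compound addition they were imaged on a CQ1 microscope at 37°C and 5% CO2, and CellPathfinder machine-learning gating split them into Hoechst high-intensity objects or normal cells, normal cells into healthy, pyknosed or fragmented nuclei, and pyknosed cells into mitotic or apoptotic.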

[1] = 12 h, 1 µM, compound concentration 1 uM, replicate 1
[2] = 12 h, 1 µM, compound concentration 1 uM, replicate 2
[3] = 12 h, 10 µM, compound concentration 10 uM, replicate 1
[4] = 12 h, 10 µM, compound concentration 10 uM, replicate 2
[5] = 24 h, 1 µM, compound concentration 1 uM, replicate 1
[6] = 24 h, 1 µM, compound concentration 1 uM, replicate 2
[7] = 24 h, 10 µM, compound concentration 10 uM, replicate 1
[8] = 24 h, 10 µM, compound concentration 10 uM, replicate 2
[9] = 48 h, 1 µM, compound concentration 1 uM, replicate 1
[10] = 48 h, 1 µM, compound concentration 1 uM, replicate 2
[11] = 48 h, 10 µM, compound concentration 10 uM, replicate 1
[12] = 48 h, 10 µM, compound concentration 10 uM, replicate 2

SMILES: CC(C)(C)c1ccc(CSc2cnn(C(C)(C)C)c(=O)c2Cl)cc1 [PYRIDABEN]
- Population Apoptotic (%) [1]: 51%
- Population Fragmented Nuclei (%) [1]: 7%
- Population Healthy Nuclei (%) [1]: 78%
- Population Hoechst High Intensity Objects (%) [1]: 12%
- Population Membrane Permeable-Phenotype (%) [1]: 0%
- Population Mitochondria Different-Phenotype (%) [1]: 51%
- Population Mitotic Cells (%) [1]: 48%
- Population Normal (%) [1]: 87%
- Population Pyknosed Nuclei (%) [1]: 14%
- Population Tubulin-Different-Phenotype (%) [1]: 34%
- Total Cell Count [1]: 299
- Population Apoptotic (%) [2]: 28%
- Population Fragmented Nuclei (%) [2]: 6%
- Population Healthy Nuclei (%) [2]: 83%
- Population Hoechst High Intensity Objects (%) [2]: 8%
- Population Mitochondria Different-Phenotype (%) [2]: 63%
- Population Mitotic Cells (%) [2]: 71%
- Population Normal (%) [2]: 91%
- Population Pyknosed Nuclei (%) [2]: 10%
- Population Tubulin-Different-Phenotype (%) [2]: 30%
- Total Cell Count [2]: 306
- Population Apoptotic (%) [3]: 56%
- Population Fragmented Nuclei (%) [3]: 6%
- Population Healthy Nuclei (%) [3]: 77%
- Population Hoechst High Intensity Objects (%) [3]: 11%
- Population Membrane Permeable-Phenotype (%) [3]: 0%
- Population Mitochondria Different-Phenotype (%) [3]: 75%
- Population Mitotic Cells (%) [3]: 44%
- Population Normal (%) [3]: 88%
- Population Pyknosed Nuclei (%) [3]: 15%
- Population Tubulin-Different-Phenotype (%) [3]: 55%
- Total Cell Count [3]: 359
- Population Apoptotic (%) [4]: 62%
- Population Fragmented Nuclei (%) [4]: 8%
- Population Healthy Nuclei (%) [4]: 74%
- Population Hoechst High Intensity Objects (%) [4]: 17%
- Population Mitochondria Different-Phenotype (%) [4]: 81%
- Population Mitotic Cells (%) [4]: 37%
- Population Normal (%) [4]: 82%
- Population Pyknosed Nuclei (%) [4]: 16%
- Population Tubulin-Different-Phenotype (%) [4]: 38%
- Total Cell Count [4]: 236
- Population Apoptotic (%) [5]: 33%
- Population Fragmented Nuclei (%) [5]: 7%
- Population Healthy Nuclei (%) [5]: 80%
- Population Hoechst High Intensity Objects (%) [5]: 9%
- Population Membrane Permeable-Phenotype (%) [5]: 0%
- Population Mitochondria Different-Phenotype (%) [5]: 37%
- Population Mitotic Cells (%) [5]: 66%
- Population Normal (%) [5]: 90%
- Population Pyknosed Nuclei (%) [5]: 11%
- Population Tubulin-Different-Phenotype (%) [5]: 27%
- Total Cell Count [5]: 373
- Population Apoptotic (%) [6]: 35%
- Population Healthy Nuclei (%) [6]: 83%
- Population Hoechst High Intensity Objects (%) [6]: 8%
- Population Mitochondria Different-Phenotype (%) [6]: 43%
- Population Mitotic Cells (%) [6]: 64%
- Population Normal (%) [6]: 91%
- Population Pyknosed Nuclei (%) [6]: 8%
- Population Tubulin-Different-Phenotype (%) [6]: 22%
- Total Cell Count [6]: 370
- Population Apoptotic (%) [7]: 44%
- Population Fragmented Nuclei (%) [7]: 7%
- Population Healthy Nuclei (%) [7]: 79%
- Population Hoechst High Intensity Objects (%) [7]: 10%
- Population Membrane Permeable-Phenotype (%) [7]: 0%
- Population Mitochondria Different-Phenotype (%) [7]: 68%
- Population Mitotic Cells (%) [7]: 55%
- Population Normal (%) [7]: 89%
- Population Pyknosed Nuclei (%) [7]: 12%
- Population Tubulin-Different-Phenotype (%) [7]: 52%
- Total Cell Count [7]: 386
- Population Apoptotic (%) [8]: 46%
- Population Fragmented Nuclei (%) [8]: 8%
- Population Healthy Nuclei (%) [8]: 70%
- Population Hoechst High Intensity Objects (%) [8]: 23%
- Population Mitochondria Different-Phenotype (%) [8]: 65%
- Population Mitotic Cells (%) [8]: 53%
- Population Normal (%) [8]: 76%
- Population Pyknosed Nuclei (%) [8]: 21%
- Population Tubulin-Different-Phenotype (%) [8]: 25%
- Total Cell Count [8]: 252
- Population Apoptotic (%) [9]: 19%
- Population Fragmented Nuclei (%) [9]: 11%
- Population Healthy Nuclei (%) [9]: 80%
- Population Hoechst High Intensity Objects (%) [9]: 5%
- Population Membrane Permeable-Phenotype (%) [9]: 0%
- Population Mitochondria Different-Phenotype (%) [9]: 25%
- Population Mitotic Cells (%) [9]: 80%
- Population Normal (%) [9]: 94%
- Population Pyknosed Nuclei (%) [9]: 7%
- Population Tubulin-Different-Phenotype (%) [9]: 14%
- Total Cell Count [9]: 585
- Population Apoptotic (%) [10]: 30%
- Population Fragmented Nuclei (%) [10]: 9%
- Population Healthy Nuclei (%) [10]: 84%
- Population Hoechst High Intensity Objects (%) [10]: 4%
- Population Mitochondria Different-Phenotype (%) [10]: 21%
- Population Mitotic Cells (%) [10]: 69%
- Population Normal (%) [10]: 95%
- Population Pyknosed Nuclei (%) [10]: 6%
- Population Tubulin-Different-Phenotype (%) [10]: 13%
- Total Cell Count [10]: 522
- Population Apoptotic (%) [11]: 48%
- Population Fragmented Nuclei (%) [11]: 8%
- Population Healthy Nuclei (%) [11]: 79%
- Population Hoechst High Intensity Objects (%) [11]: 11%
- Population Membrane Permeable-Phenotype (%) [11]: 0%
- Population Mitochondria Different-Phenotype (%) [11]: 59%
- Population Mitotic Cells (%) [11]: 51%
- Population Normal (%) [11]: 88%
- Population Pyknosed Nuclei (%) [11]: 12%
- Population Tubulin-Different-Phenotype (%) [11]: 43%
- Total Cell Count [11]: 424
- Population Apoptotic (%) [12]: 64%
- Population Fragmented Nuclei (%) [12]: 13%
- Population Healthy Nuclei (%) [12]: 71%
- Population Hoechst High Intensity Objects (%) [12]: 14%
- Population Mitochondria Different-Phenotype (%) [12]: 48%
- Population Mitotic Cells (%) [12]: 35%
- Population Normal (%) [12]: 85%
- Population Pyknosed Nuclei (%) [12]: 14%
- Population Tubulin-Different-Phenotype (%) [12]: 28%
- Total Cell Count [12]: 290
